Results of several laboratories.
Lines come from different studies, so protocols differ. pIC50: −log10 of the molar value.
Organism: Trypanosoma cruzi
Read-out: parasite growth

Compound	test	test system	conditions	endpoint	result
O=C(N[C@@H](Cc1ccccc1)C(=O)c1ncc(-c2ccccc2)s1)[C@H](Cc1ccccc1)NC(=O)N1CCOCC1	–	TULAHUEN	intracellular, amastigote	pIC50	4.70
COc1ccc(Nc2nc(-c3ccc(C)cc3)nc3ccccc23)cc1	imaging	U2OS	intracellular, amastigote	pIC50	5.51
O=C(Nc1ccc2c(c1)B(O)OC2)Nc1ccc(F)c(C(F)(F)F)c1	–	TULAHUEN	intracellular, amastigote	pIC50	5.18
O=C(N[C@H](CCc1ccccc1)C(=O)c1cc(Cc2ccccc2)on1)[C@H](Cc1ccccc1)NC(=O)N1CCOCC1	–	TULAHUEN	intracellular, amastigote	pIC50	< 4.19
O=C(Cn1ccnc1[N+](=O)[O-])NCc1ccccc1	–	TULAHUEN	intracellular, amastigote	pIC50	5.92
Cn1ccnc1-c1nc(N2CCCCC2)c2ccccc2n1	imaging	U2OS	intracellular, amastigote	pIC50	5.41
CCCCCCCCCCCCCC#CC(=O)O	–	rat Myoblast, TULAHUEN	intracellular, amastigote	IC50	20.2 µg/mL
CC1CS(=O)(=O)CCN1/N=C/c1ccc([N+](=O)[O-])o1 (stereo not shown)	–	–	epimastigote	pIC50	5.62
Oc1cccc(-c2nc(N3CCC(c4ccccn4)C3)c3ccccc3n2)c1 (stereo not shown)	imaging	U2OS	intracellular, amastigote	pIC50	5.37
O=C(N[C@@H](Cc1ccccc1)C(=O)c1c[nH]nn1)[C@H](Cc1ccccc1)NC(=O)N1CCOCC1	–	TULAHUEN	intracellular, amastigote	pIC50	< 4.19
C=C1CC[C@H]2C(C)=CC[C@H]3C(=C)C(=O)O[C@@H]3[C@@H]12	–	–	72 h, epimastigote	pIC50	5.72
O=C(Cn1ccnc1[N+](=O)[O-])NCc1ccccc1	–	NIH3T3, TULAHUEN	96 h, intracellular, amastigote	pIC50	5.95
C[Si](C)(C)c1cc(C(=O)[C@H](Cc2ccccc2)NC(=O)[C@H](Cc2ccccc2)NC(=O)N2CCOCC2)no1 (single isomer, unassigned)	–	TULAHUEN	intracellular, amastigote	pIC50	< 4.19
Fc1ccccc1-c1nc(N2CCC(c3ccccn3)C2)c2ccccc2n1 (stereo not shown)	imaging	U2OS	intracellular, amastigote	pIC50	5.27
O=C(N[C@@H](Cc1ccccc1)C(=O)c1nc2ccccc2o1)[C@H](Cc1ccccc1)NC(=O)N1CCOCC1	–	TULAHUEN	intracellular, amastigote	pIC50	4.50
c1ccc(C2CCN(c3nc(-c4cnn5c4CCCC5)nc4ccccc34)C2)nc1 (stereo not shown)	imaging	U2OS	intracellular, amastigote	pIC50	5.37
